# Assay outcomes deposited in PubChem BioAssay by several laboratories.
# Only some compounds are listed: those with a hit (about 1.5% of all), similar ones and a draw of the others.
# HTR2A ag: activates the mouse 5-HT2A serotonin receptor | AID 624169 | CHO-K1 mHTR2A beta-arrestin complementation, luminescence; percent of 30 µM serotonin response | 360,000 tested, 0.66% active | activation, % at 7.6 µM | P35363;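 active = activation above a run cutoff, the mean activation of all tested compounds plus 3 SD, cut at about 14% in these data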
# NTR1 ag: activates human neurotensin receptor 1. activation, % at 20 µM. NTR1-U2OS beta-arrestin-GFP spot imaging, agonist mode. 330,000 tested, 0.17% active;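 active = activation at or above 40% of the spot to cytoplasm intensity ratio, with at least 20 cells analyzed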
# APJ agonist: APJ receptor agonism; P35414; activation, % at 20 µM; 330,000 tested, 0.11% active; AID 2520; CHO-K1 APJ PathHunter beta-arrestin, luminescence; 0% DMSO wells, 100% apelin;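 active = activation more than six SD over the plate average, tested at 20 µM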
#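 Assay system – PathHunter CHO-K1 APJ (AGTRL-1) beta-arrestin reporter cells · Compound – one dose, 20 µM compound, 1% DMSO · Timing – compound 90 min 25 °C, reagent 1 h · Measured by – luminescence from split beta-galactosidase complementation, Galacton Star/Emerald II substrate · Measure – beta-arrestin recruitment to APJ as agonist activity, luminescent signal · Benchmarks – DMSO vs Apelin-13 10 nM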
# CCR6 antagonist: CCR6 (human) receptor antagonism; P51684; CHO-K1 CCR6 PathHunter beta-arrestin, luminescence, CCL20-stimulated; inhibition, % at 20 µM; 340,000 tested, 0.49% active; AID 493098;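 active = compounds whose inhibition of the agonist-driven luminescence signal at 20 µM reaches about 50%, limit read from the data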;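 also: cells stimulated with CCL20 at 14 nM final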
# CXCR6 block: inhibitors of human CXCR6 receptor. CHO-K1 PathHunter CXCR6 beta-arrestin, luminescence. 360,000 tested, 0.36% active. inhibition, % at 20 µM. O00574. AID 602244; in the data active = inhibition above about 34%, passing the limit was not always enough;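 also: antagonist mode with CXCL16 agonist at 10 nM final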
# Target sequence (O00574 whole entry, looked up): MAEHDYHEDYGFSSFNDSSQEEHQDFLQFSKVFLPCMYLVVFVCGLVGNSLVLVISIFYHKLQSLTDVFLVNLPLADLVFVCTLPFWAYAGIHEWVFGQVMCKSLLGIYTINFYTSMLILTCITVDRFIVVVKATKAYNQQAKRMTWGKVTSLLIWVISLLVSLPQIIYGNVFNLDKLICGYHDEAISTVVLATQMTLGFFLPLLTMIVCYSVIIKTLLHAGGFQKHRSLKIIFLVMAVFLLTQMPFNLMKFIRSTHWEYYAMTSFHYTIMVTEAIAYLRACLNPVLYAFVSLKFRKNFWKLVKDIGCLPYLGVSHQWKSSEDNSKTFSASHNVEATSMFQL
# APJ antagonist: APJ receptor antagonism | P35414 | CHO-K1 APJ beta-arrestin complementation, luminescence | inhibition, % at 20 µM | 330,000 tested, 0.32% active | AID 2521;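 active = inhibition above about 40% at 20 µM, limit read from the data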;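 also: cells challenged with 10 nM apelin-13 agonist together with compound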
# APJ antag conf: APJ receptor antagonism confirmation | shares compounds with APJ antagonist | 950 tested, 66% active | inhibition, % at 20 µM | APJ beta-arrestin recruitment, luminescence, antagonist mode; in the data active = inhibition above about 50%
# A number is an active result; - = inactive; . = not tested or not shown.
SMILES,HTR2A ag,NTR1 ag,APJ agonist,CCR6 antagonist,CXCR6 block,APJ antagonist,APJ antag conf
COc1ccccc1NS(=O)(=O)c1cccc(C(=O)NNC(=O)c2ccc(Cl)nc2)c1,-,-,-,-,-,-,.
COc1ccccc1N1C(=O)CC(Sc2nccc(C)n2)C1=O (centres undefined),-,-,-,-,-,-,.
O=C(NNc1ccc(O)cc1)c1ccc(Br)cc1,-,-,-,101,70,86,139
COc1cc(Cl)cc(/C=C/c2ccc3cccc(O)c3n2)c1OC,-,-,-,-,-,41.3,-
Cc1ccc(N(Cc2ccccc2)C(=O)c2ccc(Cl)c(S(=O)(=O)N3CCOCC3)c2)cc1,-,-,-,-,-,-,.
COc1ccc(Cn2nnnc2C(c2cc(OC)ccc2OC)N2CCC(C(N)=O)CC2)cc1 (centres undefined),-,-,-,-,-,43,-
COc1cccc(Cn2nc3c4cc(F)ccc4n(Cc4ccc(F)cc4)cc-3c2=O)c1,-,-,-,-,-,-,.
CC1CCCN(C(=O)C2CC(=O)N(c3ccc(Cl)cc3)C2)C1 (centres undefined),-,-,-,-,-,-,.
Cc1ccccc1NC(=O)Cc1nc(COC(=O)c2nccnc2N)cs1,-,.,.,.,-,.,.
O=P(C(=NCCO)NO)(N1CCOCC1)N1CCOCC1,-,-,-,-,-,-,.
Cc1ccc(N2CC(NS(=O)(=O)c3cccs3)CC2=O)cc1 (centres undefined),-,-,-,-,-,-,.
COC(=O)c1[nH]c(=O)c2ccccc2c1O,-,-,-,67.8,-,42.8,-
COc1ccc(/C=C2/C(=O)N(c3ccccc3)N=C2C)cc1OC,-,-,-,-,-,46.6,-
Cc1cc(C)nc(NNS(=O)(=O)c2c(F)cc(F)cc2Br)n1,-,-,-,-,-,67,114
CN(Cc1ccccc1)C(=S)NC(=O)c1cccs1,-,-,-,-,-,40.8,-
CN1C(=O)/C(=C\c2ccccc2OCc2ccccc2)SC1=S,-,-,-,-,-,-,.
CC(=O)c1ccc(OCC(O)COc2ccc(C(C)=O)cc2)cc1,-,-,-,-,-,-,.
Cc1cc(=O)[nH]c(N=N/C(=N/Nc2ccc(O)cc2)c2ccccc2)n1,-,-,-,55.6,-,59.3,89.2
O=C(NNc1ccc(Cl)cc1)c1sccc1Cl,-,-,-,-,-,61.9,97.8
O=c1c2ccccc2nc(/C=C/c2cc(Br)ccc2O)n1CCCO,-,-,-,-,-,-,.
CC1=NN(C(N)=S)C(=O)C1N=Nc1ccc([N+](=O)[O-])cc1 (centres undefined),-,-,-,74.9,45.9,50.3,81.1
CC(=O)Nc1ccc(NC(=O)C2(C)CC2(Cl)Cl)cc1 (centres undefined),-,-,-,-,-,91.4,-
Cc1cccc(N=Nc2ccc(O)c3ncccc23)c1,-,-,-,-,-,41.8,83.1
CCCOc1ccc(C(=O)NNC(=S)NC(=O)CC)cc1,-,-,-,78,48,54,94
Cc1cc([N+](=O)[O-])ccc1NC(=S)NC(=O)C(c1ccccc1)c1ccccc1,-,-,-,53.4,-,42.4,52.0
SMILES,HTR2A ag,NTR1 ag,APJ agonist,CCR6 antagonist,CXCR6 block,APJ antagonist,APJ antag conf
COc1cc([N+](=O)[O-])cc(/C=N/NC(=O)C(O)(c2ccccc2)c2ccccc2)c1O,-,-,-,-,-,47,-
CCOc1cc(/C=C2\CCC/C(=C\c3cc(Cl)c(O)c(OCC)c3)C2=O)cc(Cl)c1O,-,-,-,51.2,59.8,58.3,110.7
O=C(NN1C(=O)/C(=C/c2ccc(O)c(O)c2)SC1=S)c1ccccc1,-,-,-,64.4,51.5,48.0,106.0
CCN(CC)CCSc1nnc(Nc2ccccc2)n1-c1ccccc1,-,-,-,-,-,51.4,-
Cc1ccc(S(=O)(=O)N(C)CC(=O)Nc2cccnc2)cc1,-,-,-,-,-,-,.
COC(=O)C1=C(C)NC(=O)CC1c1cc2c(cc1Br)OCO2 (centres undefined),-,-,-,-,-,-,.
CCOC(CNC(=O)c1cccn2c(=O)c3cc(Cl)ccc3nc12)OCC,-,-,-,-,-,50.5,-
CC1(C(=O)NS(=O)(=O)c2ccc(C#N)cc2)CCN1C(=O)Cc1ccc(Cl)cc1Cl (centres undefined),-,.,.,.,-,.,.
COC(=O)C1=C(CN2CCN(C)CC2)NC(=O)NC1c1cc(C)ccc1C (centres undefined),-,-,-,-,-,-,.
Cn1c(=O)cc(SCC(=O)Nc2ccc3c(c2)OCO3)c2ccccc21,-,-,-,-,-,44.9,-
COCCN1C(=O)C(C(=O)OC)CC2=C1CC(C)(C)CC2=O (centres undefined),-,.,.,-,-,.,.
COCCOC(=O)c1c(NC(=O)COC(=O)c2ccc(C)o2)sc(C(N)=O)c1C,-,-,-,-,-,-,.
CS/C(N)=N/N=C/c1cc(Br)cc(Br)c1O,-,-,-,-,-,-,.
CCOc1ccc(/C=C/C2=NNC(=O)CC2)cc1,-,-,-,-,-,-,.
Cc1cccc2nc(COc3ccc(Cl)c4cccnc34)cn12,-,-,-,-,-,-,.
CCc1nn(C(C)C(=O)NCc2cccc(OC)c2)c(=O)c2cc3occc3n12 (centres undefined),-,-,-,-,-,-,.
CN(C)S(=O)(=O)n1cc(/C=C(\NC(=O)c2ccccc2Cl)C(=O)N2CCOCC2)c2ccccc21,-,-,-,-,-,49.7,-
COc1ccccc1-c1ccc2c(c1)O[C@@H](CN(C)C(=O)c1ccncc1)[C@H](C)CN([C@@H](C)CO)S2(=O)=O,-,.,.,.,-,.,.
O=C(NCc1ccccc1)C(c1ccc(F)cc1)N(C(=O)c1csnn1)C1CC1 (centres undefined),-,-,-,-,-,-,.
O=C(CNC(=O)c1ccco1)NCC(=O)OCC(=O)c1ccc(Cl)c([N+](=O)[O-])c1,-,-,-,89.1,58.2,82.5,146.6
CCOC(=O)c1c(NC(=O)c2ccco2)n(C2CCCCC2)c2nc3ccccc3nc12,-,-,-,-,-,57.7,-
NS(=O)(=O)c1ccc(N=Nc2ccc(O)c3ncccc23)cc1,-,-,-,63.7,48.3,48.7,86.7
COc1cc(C(=O)Nc2cc(C(F)(F)F)ccc2N2CCOCC2)ccc1OCC(=O)N1CCOCC1,-,-,-,-,-,-,.
